The array DNA melting data of Ke et al. (doi:10.1101/2024.01.08.574731)

Experiments:
[1] = melting temperature; fluorescence melt of hairpins on a sequencing array, two-state fit, raised by 9.35 °C to match UV melts; details: sodium 0.088 M
Procedure, shortened: (§1)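 Melting temperature and folding enthalpy were obtained by bootstrapped two-state fitting. Fits used Cy3 fluorescence of library hairpins with annealed Cy3 and quencher oligos on a sequenced MiSeq flow cell, imaged in 50 mM Na-HEPES pH 8.0, 25 mM NaCl in 2.5 °C steps up to 60 °C and normalised to pre-quench Cy3 and control constructs. Four replicates were combined by inverse-variance weighting, and fitted temperatures were raised by 9.35 °C to match UV melts.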

[2] = folding enthalpy; higher = less favourable; fluorescence melt of hairpins on a sequencing array, two-state fit; details: sodium 0.088 M
Procedure, shortened: as §1

AAAGGGAAACCTTT (((((....)))))
Tm [1]: 32.2 °C
folding enthalpy [2]: -10 kcal/mol

AACGAGAAATCGTT (((((....)))))
Tm [1]: 38.5 °C
folding enthalpy [2]: -16.9 kcal/mol

AAGATGAAAATCTT (((((....)))))
Tm [1]: 28.4 °C
folding enthalpy [2]: -8.93 kcal/mol

AATGGGAAACCATT (((((....)))))
Tm [1]: 37.7 °C
folding enthalpy [2]: -14.1 kcal/mol

ACAGGGAAACCTGT (((((....)))))
Tm [1]: 48.3 °C
folding enthalpy [2]: -18.8 kcal/mol

ACAGTGAAAACTGT (((((....)))))
Tm [1]: 45.7 °C
folding enthalpy [2]: -19.2 kcal/mol

ACATCGAAAGATGT (((((....)))))
Tm [1]: 52.6 °C
folding enthalpy [2]: -19.6 kcal/mol

ACCAAGAAATTGGT (((((....)))))
Tm [1]: 37.5 °C
folding enthalpy [2]: -13.7 kcal/mol

ACCATGAAAATGGT (((((....)))))
Tm [1]: 46.6 °C
folding enthalpy [2]: -20.3 kcal/mol

ACCGGGAAACCGGT (((((....)))))
Tm [1]: 66.5 °C
folding enthalpy [2]: -16.6 kcal/mol

ACCTTGAAAAAGGT (((((....)))))
Tm [1]: 47.3 °C
folding enthalpy [2]: -13.4 kcal/mol

ACGAGGAAACTCGT (((((....)))))
Tm [1]: 50.3 °C
folding enthalpy [2]: -26 kcal/mol

ACGCAGAAATGCGT (((((....)))))
Tm [1]: 55.7 °C
folding enthalpy [2]: -21.7 kcal/mol

ACTACGAAAGTAGT (((((....)))))
Tm [1]: 50.9 °C
folding enthalpy [2]: -18.7 kcal/mol

ACTCGGAAACGAGT (((((....)))))
Tm [1]: 52.3 °C
folding enthalpy [2]: -20.8 kcal/mol

ACTTTGAAAAAAGT (((((....)))))
Tm [1]: 30.6 °C
folding enthalpy [2]: -8.08 kcal/mol

AGAAACAGAAATGGTTCT ((((.((....)).))))
Tm [1]: 33.1 °C
folding enthalpy [2]: -22.8 kcal/mol

AGAAACCGAAAGGCTTCT ((((.((....)).))))
Tm [1]: 40.9 °C
folding enthalpy [2]: -28.4 kcal/mol

AGAAGGAAACTTCT (((((....)))))
Tm [1]: 30.7 °C
folding enthalpy [2]: -13.6 kcal/mol

AGCAGGAAACTGCT (((((....)))))
Tm [1]: 52.7 °C
folding enthalpy [2]: -22.8 kcal/mol

AGCCTGAAAAGGCT (((((....)))))
Tm [1]: 66.1 °C
folding enthalpy [2]: -18.2 kcal/mol

AGGAAGAAATTCCT (((((....)))))
Tm [1]: 28.9 °C
folding enthalpy [2]: -11.9 kcal/mol

ATAGGGAAACCTAT (((((....)))))
Tm [1]: 32.4 °C
folding enthalpy [2]: -11.2 kcal/mol

ATAGTGAAAACTAT (((((....)))))
Tm [1]: 30.4 °C
folding enthalpy [2]: -12.8 kcal/mol

ATATCGAAAGATAT (((((....)))))
Tm [1]: 42.2 °C
folding enthalpy [2]: -15.8 kcal/mol

ATATGGAAACATAT (((((....)))))
Tm [1]: 27.6 °C
folding enthalpy [2]: -11.4 kcal/mol

ATCCCGAAAGGGAT (((((....)))))
Tm [1]: 60.9 °C
folding enthalpy [2]: -29.1 kcal/mol

ATCTGGAAACAGAT (((((....)))))
Tm [1]: 39.1 °C
folding enthalpy [2]: -18.3 kcal/mol

ATCTTGAAAAAGAT (((((....)))))
Tm [1]: 32.9 °C
folding enthalpy [2]: -9.95 kcal/mol

ATGCGGAAACGCAT (((((....)))))
Tm [1]: 57.7 °C
folding enthalpy [2]: -17.1 kcal/mol

ATGTAGAAATACAT (((((....)))))
Tm [1]: 28.2 °C
folding enthalpy [2]: -7.12 kcal/mol

ATTCGGAAACGAAT (((((....)))))
Tm [1]: 44.8 °C
folding enthalpy [2]: -18.4 kcal/mol

ATTCTGAAAAGAAT (((((....)))))
Tm [1]: 32.2 °C
folding enthalpy [2]: -12.6 kcal/mol

ATTGCGAAAGCAAT (((((....)))))
Tm [1]: 57.6 °C
folding enthalpy [2]: -17.5 kcal/mol

ATTGTGAAAACAAT (((((....)))))
Tm [1]: 39 °C
folding enthalpy [2]: -14.9 kcal/mol

ATTTCGAAAGAAAT (((((....)))))
Tm [1]: 42.1 °C
folding enthalpy [2]: -16 kcal/mol

CAACAGAAATGTTG (((((....)))))
Tm [1]: 40.8 °C
folding enthalpy [2]: -22.1 kcal/mol

CAACCAGAAATGGTTG ((((((....))))))
Tm [1]: 53.1 °C
folding enthalpy [2]: -29.4 kcal/mol

CAACTGAAAAGTTG (((((....)))))
Tm [1]: 46.2 °C
folding enthalpy [2]: -22.1 kcal/mol

CAAGAGAAATCTTG (((((....)))))
Tm [1]: 31.7 °C
folding enthalpy [2]: -10.5 kcal/mol

CAATCAGAAATGGTTG (((.((....)).)))
Tm [1]: 29.3 °C
folding enthalpy [2]: -13.9 kcal/mol

CAATCGAAAGATTG (((((....)))))
Tm [1]: 51.3 °C
folding enthalpy [2]: -22.6 kcal/mol

CACAAGAAATTGTG (((((....)))))
Tm [1]: 37.6 °C
folding enthalpy [2]: -21.7 kcal/mol

CAGGTGAAAACCTG (((((....)))))
Tm [1]: 53 °C
folding enthalpy [2]: -24.5 kcal/mol

CATCCGAAAGGATG (((((....)))))
Tm [1]: 63.1 °C
folding enthalpy [2]: -25.8 kcal/mol

CATGAGAAATCATG (((((....)))))
Tm [1]: 43.9 °C
folding enthalpy [2]: -13.9 kcal/mol

CCCAAGAAATTGGG (((((....)))))
Tm [1]: 45.3 °C
folding enthalpy [2]: -17.3 kcal/mol

CCCGAGAAATCGGG (((((....)))))
Tm [1]: 54.2 °C
folding enthalpy [2]: -19.6 kcal/mol
